Assay results taken from ChEMBL document CHEMBL1125822, “Quantitative structure-activity relationships of antitumor guanidinothiazolecarboxamides with survival enhancement for therapy in the 3LL Lewis lung carcinoma model” (1991).

Test system: Lewis lung carcinoma cell line
Experiment: Compound injected intraperitoneally for 8 days and was tested for mean of increased life span in female BDF mice injected intravenously with 3LL Lewis Lung adenocarcinoma into lateral tail vein before 2 days
Assay type: functional, Mus musculus
Method in brief: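 Female BDF1 mice (18–20 g) given 6×10^5 log-phase 3LL cells in 0.2 mL RPMI 1640 by lateral tail vein. Drug suspended in DMSO/saline buffered to pH 7.4, dosed ip once daily on days 2–9 (8 treatments); screening dose 50 mg/kg. Mice monitored daily for survival; ILS (%) = (MST treated/MST vehicle control ×100) − 100; significance by Armitage trend test.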

| SMILES | ILS |
| --- | --- |
| COc1cc2nc(NC(=O)c3csc(N=C(N)N)n3)sc2cc1OC | 5 |
| COc1ccc(Cl)c2sc(NC(=O)c3csc(N=C(N)N)n3)nc12 | 69 |
| COc1ccc2sc(NC(=O)c3csc(N=C(N)N)n3)nc2c1C | 57 |
| COc1ccc(C(F)(F)F)c2sc(NC(=O)c3csc(N=C(N)N)n3)nc12 | 17 |
| Cc1cc(C(F)(F)F)cc2sc(NC(=O)c3csc(N=C(N)N)n3)nc12 | 19 |
| Cc1cc(Cl)cc2sc(NC(=O)c3csc(N=C(N)N)n3)nc12 | 15 |
| N=C(N)Nc1nc(C(=O)Nc2nc3c(F)ccc(F)c3s2)cs1 | 26 |
| N=C(N)Nc1nc(C(=O)Nc2nc3cc(Cl)c(C(N)=O)cc3s2)cs1 | 42 |
| CCOc1ccc2nc(NC(=O)c3csc(N=C(N)N)n3)sc2c1 | 6 |
| CCOc1ccc(F)c2sc(NC(=O)c3csc(N=C(N)N)n3)nc12 | 53 |
| N=C(N)Nc1nc(C(=O)Nc2nc3cc(F)c(F)cc3s2)cs1 | 62 |
| CCCCCS(=O)(=O)c1ccc2nc(NC(=O)c3csc(N=C(N)N)n3)sc2c1 | 30 |
| Cc1cc(C)c2nc(NC(=O)c3csc(N=C(N)N)n3)sc2c1 | 64 |
| CCOc1ccc(Cl)c2sc(NC(=O)c3csc(N=C(N)N)n3)nc12 | 75 |
| COc1ccc2nc(NC(=O)c3csc(N=C(N)N)n3)sc2c1 | 7.5 |
| N=C(N)Nc1nc(C(=O)Nc2nc3c(F)cccc3s2)cs1 | 38 |
| Cl.N=C(N)Nc1nc(C(=O)Nc2nc3ccc(S(N)(=O)=O)cc3s2)cs1 | 1 |
| CCCCOc1ccc2nc(NC(=O)c3csc(N=C(N)N)n3)sc2c1.Cl | 59 |
| CC(C)c1cccc2sc(NC(=O)c3csc(N=C(N)N)n3)nc12.Cl | 24 |
| Cl.N=C(N)Nc1nc(C(=O)Nc2nc3cc([N+](=O)[O-])ccc3s2)cs1 | 57 |
| CC(C)(C)c1ccc2nc(NC(=O)c3csc(N=C(N)N)n3)sc2c1.Cl | 61 |

| SMILES | ILS |
| --- | --- |
| Cl.N#Cc1ccc2nc(NC(=O)c3csc(NC(=N)N)n3)sc2c1 | 53 |
| Cl.N=C(N)Nc1nc(C(=O)Nc2nc3cc(O)ccc3s2)cs1 | 10 |
| Cl.N=C(N)Nc1nc(C(=O)Nc2nc3cc(F)cc(F)c3s2)cs1 | 22 |
| Cc1c(Cl)ccc2sc(NC(=O)c3csc(N=C(N)N)n3)nc12.Cl | 73 |
| COc1cccc2sc(NC(=O)c3csc(N=C(N)N)n3)nc12.Cl | 45 |
| Cl.N=C(N)Nc1nc(C(=O)Nc2nc3cc(-c4ccccc4)ccc3s2)cs1 | 18 |
| CCOc1ccc2sc(NC(=O)c3csc(N=C(N)N)n3)nc2c1.Cl | 44 |
| Cl.N=C(N)Nc1nc(C(=O)Nc2nc3c(O)cccc3s2)cs1 | 14 |
| Cl.N=C(N)Nc1nc(C(=O)Nc2nc3ccc([N+](=O)[O-])cc3s2)cs1 | 51.7 |
| Cc1ccc(F)c2sc(NC(=O)c3csc(N=C(N)N)n3)nc12.Cl | 53 |
| Cl.N=C(N)Nc1nc(C(=O)Nc2nc3ccc(Cl)cc3s2)cs1 | 58 |
| Cl.N=C(N)Nc1nc(C(=O)Nc2nc3cccc(-c4ccccc4)c3s2)cs1 | 49 |
| Cc1cccc2sc(NC(=O)c3csc(N=C(N)N)n3)nc12.Cl | 44 |
| CCCc1ccc2nc(NC(=O)c3csc(N=C(N)N)n3)sc2c1.Cl | 21.5 |
| Cc1cc2nc(NC(=O)c3csc(N=C(N)N)n3)sc2cc1C.Cl | 18 |
| Cl.N=C(N)Nc1nc(C(=O)Nc2nc3ccccc3s2)cs1 | 15 |
| CCc1cc(C#N)cc2sc(NC(=O)c3csc(N=C(N)N)n3)nc12.Cl | 38 |
| Cl.N=C(N)Nc1nc(C(=O)Nc2nc3ccc(Cl)c(C(F)(F)F)c3s2)cs1 | 69 |
| CCc1ccc2nc(NC(=O)c3csc(N=C(N)N)n3)sc2c1.Cl | 33 |
| CCCCOc1ccc2sc(NC(=O)c3csc(N=C(N)N)n3)nc2c1.Cl | 34.5 |
| CSc1ccc2sc(NC(=O)c3csc(N=C(N)N)n3)nc2c1.Cl | 1 |

| SMILES | ILS |
| --- | --- |
| CC(C)Oc1ccc2sc(NC(=O)c3csc(N=C(N)N)n3)nc2c1.Cl | 23 |
| CSc1cccc2sc(NC(=O)c3csc(N=C(N)N)n3)nc12.Cl | 9 |
| Cc1c(F)ccc2sc(NC(=O)c3csc(N=C(N)N)n3)nc12.Cl | 62 |
| Cc1cc(F)cc2sc(NC(=O)c3csc(N=C(N)N)n3)nc12.Cl | 29 |
| CS(=O)(=O)c1ccc2sc(NC(=O)c3csc(N=C(N)N)n3)nc2c1 | 1 |
| N=C(N)Nc1nc(C(=O)Nc2nc3cc(Cl)c(Cl)cc3s2)cs1 | 71 |
| COc1cc([N+](=O)[O-])cc2sc(NC(=O)c3csc(N=C(N)N)n3)nc12 | 20 |
| N=C(N)Nc1nc(C(=O)Nc2nc3c(Cl)cccc3s2)cs1 | 18 |
| N=C(N)Nc1nc(C(=O)Nc2nc3cccc(C(F)(F)F)c3s2)cs1 | 35 |
| COc1cc2nc(NC(=O)c3csc(N=C(N)N)n3)sc2cc1Cl | 21 |
| CC(C)c1ccc2nc(NC(=O)c3csc(N=C(N)N)n3)sc2c1 | 38 |
| N=C(N)Nc1nc(C(=O)Nc2nc3cc(F)c(Cl)cc3s2)cs1 | 75 |
| N=C(N)Nc1nc(C(=O)Nc2nc3cc(F)c(O)cc3s2)cs1 | 23 |
| N=C(N)Nc1nc(C(=O)Nc2nc3ccc(-c4ccccc4)cc3s2)cs1 | 67 |
| Cc1ccc2nc(NC(=O)c3csc(N=C(N)N)n3)sc2c1 | 37.3 |
| N=C(N)Nc1nc(C(=O)Nc2nc3cc(Cl)c(F)cc3s2)cs1 | 41 |
| CSc1ccc2nc(NC(=O)c3csc(N=C(N)N)n3)sc2c1 | 25.5 |
| N=C(N)Nc1nc(C(=O)Nc2nc3c([N+](=O)[O-])cccc3s2)cs1 | 30 |
| N=C(N)Nc1nc(C(=O)Nc2nc3ccc(F)cc3s2)cs1 | 38.8 |
| N=C(N)Nc1nc(C(=O)Nc2nc3cc(F)ccc3s2)cs1 | 67.6 |
| N=C(N)Nc1nc(C(=O)Nc2nc3ccc(C(N)=O)cc3s2)cs1 | 1 |
